In ChEMBL document CHEMBL3271935, “Synthesis and biological activity of some broad-spectrum N-acylphenyglycine cephalosporins” (1977):
Values after ≈ are worked out from the molar mass of the structure shown.

Key:
Pseudomonas aeruginosa [1] = assay: Antibacterial activity against Pseudomonas aeruginosa 1106 assessed as growth inhibition; format: functional
Procedure, shortened: (§1)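 Broth MIC by the standard microtiter technique in unbuffered Mueller-Hinton broth.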

Pseudomonas aeruginosa [2] = assay: Antibacterial activity against Pseudomonas aeruginosa 1042 assessed as growth inhibition; format: functional; procedure, shortened: as §1
Escherichia coli [3] = assay: Antibacterial activity against Escherichia coli 12140 assessed as growth inhibition by two-fold agar dilution method; format: functional
Procedure, shortened: (§2)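 MIC (μg/mL) by twofold agar dilution on Trypticase soy agar buffered to pH 6.0.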

Pseudomonas aeruginosa [4] = assay: Antibacterial activity against Pseudomonas aeruginosa 647 assessed as growth inhibition; format: functional; procedure, shortened: as §1
Pseudomonas aeruginosa [5] = assay: Antibacterial activity against Pseudomonas aeruginosa HH 63 assessed as growth inhibition by two-fold agar dilution method; format: functional; procedure, shortened: as §2
Staphylococcus aureus = assay: Antibacterial activity against penicillin G resistant Staphylococcus aureus HH 127 assessed as growth inhibition by two-fold agar dilution method; format: functional
Procedure, shortened: (§3)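 Twofold agar dilution on Trypticase soy agar buffered to pH 6.0. MIC reported in μg/mL.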

Pseudomonas aeruginosa [6] = assay: Antibacterial activity against Pseudomonas aeruginosa 1062 assessed as growth inhibition; format: functional; procedure, shortened: as §1
Klebsiella pneumoniae = assay: Antibacterial activity against Klebsiella pneumoniae 4200 assessed as growth inhibition by two-fold agar dilution method; format: functional; procedure, shortened: as §2
Morganella morganii = assay: Antibacterial activity against indole positive Proteus morganii 179 assessed as growth inhibition by two-fold agar dilution method; format: functional; procedure, shortened: as §2
Pseudomonas aeruginosa [7] = assay: Antibacterial activity against Pseudomonas aeruginosa 219 assessed as growth inhibition; format: functional; procedure, shortened: as §1
Pseudomonas aeruginosa [8] = assay: Antibacterial activity against Pseudomonas aeruginosa 864 assessed as growth inhibition; format: functional; procedure, shortened: as §1
Pseudomonas aeruginosa [9] = assay: Antibacterial activity against Pseudomonas aeruginosa 1504 assessed as growth inhibition; format: functional; procedure, shortened: as §1
Salmonella paratyphi = assay: Antibacterial activity against Salmonella paratyphi ATCC 12176 assessed as growth inhibition by two-fold agar dilution method; format: functional, Salmonella enterica subsp. enterica serovar Paratyphi A; settings: Salmonella enterica; procedure, shortened: as §3
Klebsiella aerogenes = assay: Antibacterial activity against Enterobacter aerogenes ATCC 13048 assessed as growth inhibition by two-fold agar dilution method; format: functional; procedure, shortened: as §2
Pseudomonas aeruginosa [10] = assay: Antibacterial activity against Pseudomonas aeruginosa 1063 assessed as growth inhibition; format: functional; procedure, shortened: as §1
Escherichia coli [11] = assay: Antibacterial activity against Escherichia coli 12140 infected in sc dosed mouse administered at 1 to 5 hrs measured for 3 days; format: functional; settings: Escherichia coli, 12140, sc; read-out: PD50
Procedure, shortened: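 Mice infected intraperitoneally with about 2×10^3 organisms per mouse of E. coli 12140 culture diluted in 5% hog gastric mucin, giving uniformly lethal infection. Fourfold dilutions given subcutaneously in equally divided portions at 1 and 5 h postinfection, five groups per compound. Survivors observed 3 days. PD50 is total dose (mg/kg) protecting 50%, calculated by Litchfield–Wilcoxon method.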

`CC1(C)S[C@@H]2[C@H](NC(=O)C(C(=O)O)c3ccccc3)C(=O)N2[C@H]1C(=O)O` (stereo partly specified) [CARBENICILLIN] showed an MIC (Pseudomonas aeruginosa [1]) of 125 µg/mL (≈ 330 µM), an MIC (Pseudomonas aeruginosa [2]) of 63 µg/mL (≈ 166 µM) and an MIC (Escherichia coli [3]) of 6.3 µg/mL (≈ 16.6 µM). For the same compound, the MIC (Pseudomonas aeruginosa [4]) was 63 µg/mL (≈ 166 µM), the MIC (Pseudomonas aeruginosa [5]) was 50 µg/mL (≈ 132 µM) and the MIC (Staphylococcus aureus) was 3.1 µg/mL (≈ 8.19 µM). It also gave an MIC (Pseudomonas aeruginosa [6]) of 63 µg/mL (≈ 166 µM), an MIC (Klebsiella pneumoniae) of 6.3 µg/mL (≈ 16.6 µM) and an MIC (Morganella morganii) of 0.8 µg/mL (≈ 2.11 µM). It also gave an MIC (Pseudomonas aeruginosa [7]) of 63 µg/mL (≈ 166 µM), an MIC (Pseudomonas aeruginosa [8]) of 500 µg/mL (≈ 1320 µM) and an MIC (Pseudomonas aeruginosa [9]) of 63 µg/mL (≈ 166 µM). It also gave an MIC (Salmonella paratyphi) of 6.3 µg/mL (≈ 16.6 µM), an MIC (Klebsiella aerogenes) of 12.5 µg/mL (≈ 33 µM) and an MIC (Pseudomonas aeruginosa [10]) of 63 µg/mL (≈ 166 µM). It also gave an ED50 (Escherichia coli [11]) of 25 mg/kg.
